In ChEMBL document CHEMBL4145525, “Machine learning prioritizes synthesis of primaquine ureidoamides with high antimalarial activity and attenuated cytotoxicity” (Eur J Med Chem, 2018):

Assays:
[1] = Selectivity index, ratio of IC50 for rat L6 cells to IC50 for erythrocytic stage of Plasmodium falciparum NF54; type: toxicity; settings: read-out: Ratio IC50
How it was run: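 Ratio of the L6 cytotoxicity IC50 to the IC50 against P. falciparum NF54.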

Plasmodium falciparum = assay: Antiplasmodial activity against erythrocytic stage of Plasmodium falciparum NF54 assessed as reduction in [3H]hypoxanthine incorporation after 48 hrs by liquid scintillation counting method; type: functional, organism-based
How it was run: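 Asexual blood-stage NF54 grown in hypoxanthine-free RPMI 1640 with HEPES, NaHCO3, neomycin and Albumax, using washed human A+ erythrocytes at 2.5% hematocrit and 0.3% parasitemia. Compounds were made as 10 mg/ml DMSO stocks and run as eleven 3-fold dilutions, 100 to 0.002 µg/ml. Incubation at 37 °C in 4% CO2, 3% O2, 93% N2. After 48 h, 0.5 µCi 3H-hypoxanthine was added for a further 24 h, then harvested and scintillation counted. IC50 by linear interpolation of sigmoidal curves; averages of 2–3 independent experiments.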

MCF7 [2] = assay: Cytotoxicity against human MCF7 cells assessed as growth inhibition at 10 uM cotreated with G6PD inhibitor 6-AN after 72 hrs by MTT assay; type: cell-based; settings: mcf7, 72 h
How it was run: (§1)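 Adherent cells seeded at 2×10^4–4×10^4 cells/well and left 24 h, then treated with compound alone or together with 6-aminonicotinamide (always 10 µM, used to mimic G6PD deficiency). Final DMSO <0.2%. Growth measured by MTT after 72 h and expressed as percentage growth relative to untreated cells.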

L6 = assay: Cytotoxicity against rat L6 cells assessed as reduction in cell viability after 70 hrs by Alamar blue assay; type: cell-based; settings: L6, 70 h
How it was run: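 L6 rat skeletal myoblasts were plated at 4000 cells/well in RPMI 1640 with L-glutamine and 10% FBS. Eleven 3-fold drug dilutions, 100 to 0.002 µg/ml. After 70 h, Alamar Blue was added for 2 h and fluorescence read (ex 536 nm, em 588 nm). IC50 by linear interpolation from sigmoid dose-inhibition curves.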

A2780 = assay: Cytotoxicity against human A2780 cells assessed as growth inhibition after 72 hrs by MTT assay; type: cell-based; settings: A2780, 72 h
How it was run: (§2)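 Monolayers grown in DMEM or RPMI-1640 with 10% FBS, 2 mM L-glutamine and penicillin/streptomycin at 37 °C, 5% CO2. Seeded at 2×10^4–4×10^4 cells/well and attached for 24 h. Five serial 10-fold dilutions added, final DMSO <0.2%. MTT read-out at 72 h; percentage growth calculated. IC50 by linear interpolation between concentrations bracketing 50% growth; at least two biological replicates.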

NCI-H460 [3] = assay: Cytotoxicity against human NCI-H460 cells assessed as growth inhibition after 72 hrs by MTT assay; type: cell-based; settings: NCI-H460, 72 h; how it was run: as §2
MCF7 [4] = assay: Cytotoxicity against human MCF7 cells assessed as growth inhibition after 72 hrs by MTT assay; type: cell-based; settings: MCF7, 72 h; how it was run: as §2
NCI-H460 [5] = assay: Cytotoxicity against human NCI-H460 cells assessed as growth inhibition at 10 uM cotreated with G6PD inhibitor 6-AN after 72 hrs by MTT assay; type: cell-based; settings: nci-h460, 72 h; how it was run: as §1
SW-620 = assay: Cytotoxicity against human SW620 cells assessed as growth inhibition after 72 hrs by MTT assay; type: cell-based; settings: SW-620, 72 h; how it was run: as §2
CAPAN-1 = assay: Cytotoxicity against human Capan1 cells assessed as growth inhibition after 72 hrs by MTT assay; type: cell-based; settings: CAPAN-1, 72 h
How it was run: (§3)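 Cells cultured in DMEM or RPMI-1640 with 10% FBS, 2 mM L-glutamine and antibiotics at 37 °C, 5% CO2. Seeded at 2×10^4–4×10^4 cells/well and attached for 24 h before five serial 10-fold compound dilutions, final DMSO <0.2%. MTT at 72 h. IC50 interpolated between the two concentrations flanking 50% growth inhibition; single experiment.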

HCT-116 = assay: Cytotoxicity against human HCT116 cells assessed as growth inhibition after 72 hrs by MTT assay; type: cell-based; settings: HCT-116, 72 h; how it was run: as §3
HL-60 = assay: Cytotoxicity against human HL60 cells assessed as growth inhibition after 72 hrs by MTT assay; type: cell-based; settings: HL-60, 72 h
K562 = assay: Cytotoxicity against human K562 cells assessed as growth inhibition after 72 hrs by MTT assay; type: cell-based; settings: K562, 72 h
[6] = Cytotoxicity against human MCF7 cells assessed as cell growth at 10 uM after 72 hrs by MTT assay relative to control; type: cell-based; settings: read-out: Activity; how it was run: as §1
[7] = Safety index, ratio of compound IC50 to primaquine IC50 for rat L6 cells; type: ADME, cell-based; settings: read-out: Ratio IC50
[8] = Cytotoxicity against human MCF7 cells assessed as cell growth at 10 uM cotreated with G6PD inhibitor 6-AN after 72 hrs by MTT assay relative to control; type: cell-based; how it was run: as §1

SMILES	IC50 (Plasmodium falciparum) [µM]	selectivity ratio [1]	growth inhibition (GI) (MCF7 [2])	IC50 (L6) [µM]	IC50 (A2780) [µM]	IC50 (NCI-H460 [3]) [µM]	IC50 (MCF7 [4]) [µM]	growth inhibition (GI) (NCI-H460 [5])	IC50 (SW-620) [µM]	IC50 (CAPAN-1) [µM]	IC50 (HCT-116) [µM]	IC50 (HL-60) [µM]	IC50 (K562) [µM]	viability at 72 h, 10 µM [6] [%]	selectivity ratio [7]	viability at 72 h, 10 µM [8] [%]
COc1cc(NC(C)CCCN)c2ncccc2c1 (stereo unspecified) [PRIMAQUINE PHOSPHATE]	1.5	39.7	–	59.5	5	10	5	–	14	14.2	44.2	11.4	12	25	–	–
COc1cc(NC(C)CCCNC(=O)NC(C(=O)Nc2ccc(Br)cc2)c2ccc(Cl)cc2)c2ncccc2c1 (stereo unspecified)	3.2	16.9	–	54	–	52	16	–	32	> 100	> 100	> 100	> 100	–	–	–
COc1cc(NC(C)CCCNC(=O)NC(CC(C)C)C(=O)NC(c2ccccc2)c2ccccc2)c2ncccc2c1 (stereo unspecified)	3.4	> 50	Non-Toxic	> 170	36	> 100	> 100	Non-Toxic	> 100	> 100	> 100	> 100	> 100	–	–	–
COc1cc(NC(C)CCCNC(=O)NC(C(=O)NC(c2ccccc2)c2ccc(Cl)cc2)c2ccc(Cl)cc2)c2ncccc2c1 (stereo unspecified)	1.8	> 83.3	–	> 150	14	> 100	> 100	Non-Toxic	> 100	> 100	> 100	> 100	> 100	93	2.5	76
COc1ccc(C(=NNC(=O)NNC(=O)NCCCC(C)Nc2cc(OC)cc3cccnc23)c2ccc(OC)cc2)cc1 (stereo unspecified)	1.9 to 2.2	61.9	Toxic	136	0.06	5	0.9 to 1	Toxic	–	–	–	–	–	–	–	–

More lines, main results first:

IC50 (Plasmodium falciparum) [µM]	SMILES	selectivity ratio [1]	growth inhibition (GI) (MCF7 [2])	IC50 (L6) [µM]	IC50 (A2780) [µM]	IC50 (NCI-H460 [3]) [µM]	IC50 (MCF7 [4]) [µM]	growth inhibition (GI) (NCI-H460 [5])	IC50 (SW-620) [µM]	IC50 (CAPAN-1) [µM]	IC50 (HCT-116) [µM]	IC50 (HL-60) [µM]	IC50 (K562) [µM]	viability at 72 h, 10 µM [6] [%]	selectivity ratio [7]	viability at 72 h, 10 µM [8] [%]
2.3 to 2.4	COc1ccc(C(=NNC(=O)NCCCC(C)Nc2cc(OC)cc3cccnc23)c2ccc(OC)cc2)cc1 (stereo unspecified)	78.3	Toxic	> 180	1	> 100	2.8 to 3	Toxic	–	–	–	–	–	–	–	–
3	COc1cc(NC(C)CCCNC(=O)NC(C(=O)NC(c2ccccc2)c2ccc(Cl)cc2)c2ccccc2)c2ncccc2c1 (stereo unspecified)	> 53.3	Non-Toxic	> 160	> 100	> 100	> 100	Non-Toxic	> 100	> 100	> 100	> 100	> 100	–	–	–
1.4	COc1cc(NC(C)CCCNC(=O)NC(C(=O)NC(c2ccccc2)c2ccccc2)c2ccc(Cl)cc2)c2ncccc2c1 (stereo unspecified)	> 114	–	> 160	> 100	> 100	> 100	–	6	> 100	> 100	> 100	> 100	80	2.7	65
1.2	COc1cc(NC(C)CCCNC(=O)NNC(=O)NCCNC(c2ccccc2)(c2ccccc2)c2ccccc2)c2ncccc2c1 (stereo unspecified)	> 83.3	Toxic	> 100	1	3	3	Toxic	–	–	–	–	–	–	–	–
